Source: PubChem (Johns Hopkins Ion Channel Center)
MrgX1 allo act: human MrgX1 positive allosteric modulation, primary screen; MrgX1-HEK293, Fluo-4 calcium flux, FDSS; stronger effect = higher value; B-score at 10 µM; 310,000 compounds, 0.63% hits;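 active means plate-corrected calcium response at least 3 library SD above typical, normal starting fluorescence, not activating the receptor alone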;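 further: compound read alongside a low EC10 to EC30 dose of BAM8-22 agonist; peak minus trough fluorescence over baseline measured at the second addition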
Target sequence (Q96LB2 whole entry, looked up): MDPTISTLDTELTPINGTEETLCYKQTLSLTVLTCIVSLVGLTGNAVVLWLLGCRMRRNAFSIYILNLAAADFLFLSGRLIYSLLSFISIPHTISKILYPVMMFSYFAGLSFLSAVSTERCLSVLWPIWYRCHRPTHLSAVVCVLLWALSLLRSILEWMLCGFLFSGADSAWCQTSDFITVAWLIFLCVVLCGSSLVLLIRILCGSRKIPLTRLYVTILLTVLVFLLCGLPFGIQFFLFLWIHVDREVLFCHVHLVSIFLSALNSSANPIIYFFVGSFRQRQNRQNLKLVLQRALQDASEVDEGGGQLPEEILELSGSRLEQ
RGS4 pot: potentiators or activators of RGS4; 310,000 compounds, 0.92% hits; B-score at 10 µM; AID 463111; HEK293 M3R/inducible RGS4, carbachol calcium flux Fluo4; stronger effect = lower value;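 active means B-score of the integrated calcium signal more than 4 SD below the library mean, with starting fluorescence not abnormally high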;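 further: negative B-score means reduced calcium response which marks RGS4 activation or potentiation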
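Material: M3R-expressing HEK293 line, RGS4 induced by doxycycline | Schedule: Overnight RGS4 induction, 30 min dye load 37 °C, 20 min compound RT | Measured by: Fluo4 fluorescence kinetic imaging of calcium | Read-out: Integrated calcium ratio converted to B score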
MrgX1 agonist: agonists of human MrgX1 receptor; B-score at 10 µM; MrgX1-HEK293 cells, Fluo-4 calcium fluorescence, agonist mode; stronger effect = higher value; 310,000 compounds, 0.44% hits; Q96LB2;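 active means calcium response B-score plate-corrected fluorescence ratio at least 3 library SD, with starting fluorescence B-score inside 5 SD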
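Material – MrgX1-expressing HEK293 cells · Input – 15,000 cells seeded per well · Dosing – compound as first of three additions · Times – overnight seeding, then 1 h dark dye loading · Measured by – kinetic Fluo-4 NW fluorescence of intracellular calcium · Read-out – B-scored fluorescence response ratio · Benchmarks – positive and negative control wells on each plate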
MrgX1 antagonist: human MrgX1 receptor antagonism, primary screen; Q96LB2; 310,000 compounds, 1.3% hits; AID 588676; MRGX1-HEK293 calcium flux, Fluo-4, BAM8-22 antagonism; stronger effect = lower value; B-score at 10 µM;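 active means calcium-response B-score plate-corrected more than 3 library SD below zero, starting fluorescence within 5 deviations, no agonist response on first addition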;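 further: peak minus trough fluorescence over baseline after final BAM8-22 challenge near maximal dose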
RGS4 block: human RGS4 inhibition; HEK293 M3R/RGS4 inducible, Fluo-4 calcium flux; stronger effect = higher value; triggered by carbachol at its EC20; B-score at 10 µM; 310,000 compounds, 0.45% hits; AID 463165;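 active means B-score, a plate-corrected calcium signal, over three deviations above library mean, with baseline fluorescence within five deviations of library mean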;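 further: RGS4 expression induced by doxycycline in cells with stable M3 receptor; B-score is computed from the integrated fluorescence ratio over baseline after carbachol; higher B-score means a larger calcium signal and so more RGS4 inhibition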
Target sequence (P49798 whole entry, looked up): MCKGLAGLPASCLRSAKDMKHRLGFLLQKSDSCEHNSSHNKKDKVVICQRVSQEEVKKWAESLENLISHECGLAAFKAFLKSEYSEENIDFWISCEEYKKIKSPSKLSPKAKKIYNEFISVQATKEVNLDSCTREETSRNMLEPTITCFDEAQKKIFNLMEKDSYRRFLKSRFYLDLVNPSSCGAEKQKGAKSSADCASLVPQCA
MrgX1 ant reconf: reconfirmed antagonist of human MrgX1 receptor signaling; 2,300 compounds, 19% hits; shares compounds with MrgX1 antagonist; remaining BAM8-22 calcium response % of control (stronger effect = lower value), % at 10 µM; MrgX1-HEK293, BAM8-22 calcium flux, Fluo-4; stronger effect = lower value;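 active means remaining agonist calcium response no higher than 100% minus 3 SD of agonist-only control wells, with starting fluorescence near control levels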;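 further: agonist BAM8-22 given at a near maximal EC90 to ECmax level; peak minus minimum fluorescence divided by baseline after agonist addition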
HEK293 Ca flux: counter-screen for MrgX1 antagonists: effect in parental HEK293 cells; shares compounds with MrgX1 antagonist; 4,000 compounds, 2% hits; Fluo-4 calcium fluorescence, FDSS; fluorescence ratio F(max-min)/F0 at 10 µM;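 active means duplicate-averaged calcium fluorescence ratio at least three times the standard deviation of buffer wells, a nonspecific response in parental cells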
HEK293 Ca counter: MrgX1 allosteric activator counter-screen hit in parental HEK293 cells; shares compounds with MrgX1 antagonist; parental HEK293 calcium flux, Fluo-4 fluorescence ratio; stronger effect = higher value; 4,000 compounds, 0.4% hits; fluorescence ratio F(max-min)/F0 at 10 µM; AID 624114;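 active means calcium fluorescence ratio, averaged over duplicates, at least 3 SD of the buffer-well ratio, meaning a nonspecific response in receptor-free cells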;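 further: untransfected parental HEK293 lacking MrgX1 used as counterscreen for MrgX1 allosteric activators; fluorescence change taken during the second addition on a kinetic imager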
HEK293 Ca cntr2: MrgX1 activator counter-screen hit in parental HEK293 cells; shares compounds with MrgX1 antagonist; Fluo-4 calcium fluorescence (FDSS); stronger effect = higher value; fluorescence ratio F(max-min)/F0 at 10 µM; 4,000 compounds, 8.7% hits;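 active means calcium fluorescence ratio at least three times the spread of buffer wells, meaning a non-specific response in parental cells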
Starred values were filed as active, the others as inactive; i = inactive; . = no result given. The list is not random: actives were taken first. Their share in the collection is about 3.5%.

SMILES | MrgX1 allo act | RGS4 pot | MrgX1 agonist | MrgX1 antagonist | RGS4 block | MrgX1 ant reconf | HEK293 Ca flux | HEK293 Ca counter | HEK293 Ca cntr2
COc1ccc(CNC(=O)C2CCN(c3nnc(N4CCCC4=O)s3)CC2)cc1 | i | i | i | -5.3* | i | i | i | i | i
C/C(=N\NC(=O)c1c[nH]c2ccccc12)c1ccccn1 | i | i | i | i | i | . | . | . | .
CCC(=O)Nc1ccc(S(=O)(=O)N2CCc3ccccc3C2)cc1 | i | i | i | -7.9* | i | i | i | i | i
CCNc1nc(OCCNC(C)=O)nc(N(C)C)n1 | i | i | i | -4.8* | i | i | i | i | i
CSc1ccccc1NC(=O)CN1CCCCC1C (stereo unspecified) | i | i | i | i | i | . | . | . | .
O=S1(=O)CCOC[C@H](c2ccccc2)N1Cc1ccccc1F | i | i | i | -6.5* | i | i | i | i | i
NC(=O)C1CCN(C(=O)/C(=C/c2ccccc2)NC(=O)c2ccccc2)CC1 | i | i | i | i | i | . | . | . | .
Cc1cc(/C=N\NC(=O)CC(=O)NC2CCCCC2)c(C)n1-c1ccc(Cl)c(Cl)c1 | i | i | i | i | i | . | . | . | .
CC(/C=C/c1ccc(N(C)C)cc1)=N\N=C(/N)SC1CC(=O)N(c2ccc(C(=O)O)cc2)C1=O (stereo unspecified) | i | i | i | i | i | . | . | . | .
CN(CCN1CCOCC1)C(=O)CC1C(=O)NCCN1Cc1ccccc1F (stereo unspecified) | i | i | i | -8.6* | i | i | i | i | i
O=C1OCCC1Sc1nnc(-c2cccc(Br)c2)o1 (stereo unspecified) | i | i | i | -5.1* | i | i | i | i | i
Cc1cccc(NC(=O)CCN2CCN(C/C=C/c3ccccc3)CC2)c1 | i | i | i | -6.1* | i | i | i | i | i
O=C(NCc1cccc(Br)c1)C1CC(c2ccccc2C(F)(F)F)=NO1 (stereo unspecified) | i | i | i | i | i | . | . | . | .
Cc1ccc(C)c(NC(=O)CN(C)C(=O)c2cccc(S(=O)(=O)N(C)C)c2)c1 | i | i | i | -4.9* | i | 84%* | i | i | i
Cc1cccc(NC(=O)COC(=O)CCc2ccc(S(=O)(=O)N3CCOCC3)cc2)c1C | i | i | i | i | i | . | . | . | .
COc1ccc(C(=O)Cc2ccc3c(c2)OCO3)c(O)c1 | i | i | i | i | i | . | . | . | .
CS(=O)(=O)N1CC2CCCN2c2ccc(C(F)(F)F)cc21 (stereo unspecified) | i | i | i | i | i | . | . | . | .
COc1ccc(-c2cc(C)no2)cc1S(=O)(=O)NCC(C)c1ccccc1 (stereo unspecified) | i | i | i | -6.7* | i | i | i | i | i
CCOC(=O)c1ccc(NC(=S)NCCc2ccccc2)cc1 | i | i | i | i | i | . | . | . | .
CCOc1cc(C)c(C(C)C)cc1S(=O)(=O)N1CCOCC1 | i | i | i | i | i | . | . | . | .
CC1CCN(C(=O)CSc2nc(C(C)C)nc3c2c(=O)n(C)c(=O)n3C)CC1 | i | i | i | i | i | . | . | . | .
CC(=O)Oc1ccc(C(=O)Nc2cc(C)on2)cc1 | i | i | i | i | i | . | . | . | .
NC(=O)c1ccsc1NC(=O)CSc1ccccc1F | i | i | i | -4.9* | i | i | i | i | i
Cc1ccc(-c2nnc3n2CCCCC3)cc1 | i | i | i | i | i | . | . | . | .
CCOC(=O)c1ccc(NC(=O)CCNS(=O)(=O)c2cccs2)cc1 | i | i | i | -5.4* | i | i | i | i | i
SMILES | MrgX1 allo act | RGS4 pot | MrgX1 agonist | MrgX1 antagonist | RGS4 block | MrgX1 ant reconf | HEK293 Ca flux | HEK293 Ca counter | HEK293 Ca cntr2
O=c1o[nH]c(-c2ccccc2)c1-c1ccccc1 | i | i | i | i | i | . | . | . | .
O=C(NCCCNC(=O)c1ccccc1)c1ccccc1 | i | i | i | i | i | . | . | . | .
CCOC(=O)c1csc(NC(=O)CCSc2ccccc2)n1 | i | i | i | -5.3* | i | i | i | i | i
CCn1ccc(C(=O)Nc2ncc(C)s2)n1 | i | i | i | -5.4* | i | i | i | i | i
O=C1N=C(c2ccccc2)C(c2ccccc2)N1 (stereo unspecified) | i | i | i | -7.3* | i | i | i | i | i
Cc1cc(C(=O)Nc2ccc3c(c2)OCO3)cs1 | i | i | i | i | i | . | . | . | .
Cc1sc2nc(CSc3ccccc3)nc(N3CCC(C(N)=O)CC3)c2c1C | i | i | i | -11* | i | i | i | i | i
Cc1cc(NC(=O)COC(=O)C2CCN(S(=O)(=O)c3ccccc3)CC2)c([N+](=O)[O-])cc1C | i | i | i | i | i | . | . | . | .
COc1cc(C2C3=C(CCCC3=O)Nc3[nH]n(-c4ccccc4)c(=O)c32)ccc1O (stereo unspecified) | i | . | i | i | . | . | . | . | .
O=C(c1nc2nc(-c3ccccc3)cc(C(F)(F)F)n2n1)N1CCOCC1 | i | i | i | -5.5* | i | 85%* | i | i | i
Cc1cc(NC(=S)N(CCCN2CCN(C)CC2)Cc2ccco2)ccc1Cl | i | i | i | i | i | . | . | . | .
CCCCC(=O)NC(=S)Nc1cccc(NC(=O)CC)c1 | i | i | i | i | i | . | . | . | .
C=CCc1c(C)nc(SC)nc1Nc1ccc(C(=O)O)cc1 | i | i | i | i | i | . | . | . | .
COc1ccc(OC)c(C(C)NC(=O)Nc2cccc(C(C)=O)c2)c1 (stereo unspecified) | i | i | i | -10* | i | i | i | i | i
COc1ccc(Nc2nc(N)nc(CSc3nccn3C)n2)cc1 | i | i | i | -4.9* | i | i | i | i | i
O=C(Cn1nnc(-c2ccccc2)n1)Nc1cccc(S(=O)(=O)N2CCOCC2)c1 | i | i | i | -4.8* | i | 70%* | i | i | i
